Laboratory results reported in ChEMBL document CHEMBL4177561, “Development of Selective, Orally Active GPR4 Antagonists with Modulatory Effects on Nociception, Inflammation, and Angiogenesis” (J Med Chem, 2017).

Key:
[1] = Clearance in Sprague-Dawley rat at 1 mg/kg, iv; type: ADME, organism-based; details: in vivo
Summary of the method: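 Female Sprague-Dawley rats with femoral artery and vein catheters received a single iv dose of 1 mg/kg in NMP:PEG200 (30:70). Clearance is the mean ± SD of four animals.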

Rattus norvegicus = test: Dose normalized AUC in Sprague-Dawley rat at 3 mg/kg, po; type: ADME, organism-based; details: in vivo
Summary of the method: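 Catheterized female Sprague-Dawley rats received a single oral dose of 3 mg/kg as a suspension in CMC:water:Tween 80 (0.5:99:0.5). This followed a 48 h wash-out after iv dosing in the same animals.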

[2] = Drug level in blood of FVB mouse chamber implant model at 30 mg/kg, po bid for 4 days measured at 2 hrs on day 4; details: read-out: Drug uptake
[3] = Drug level in blood of FVB mouse chamber implant model at 30 mg/kg, po bid for 4 days measured at 16 hrs on day 4; details: read-out: Drug uptake
[4] = Drug level in blood of methylated BSA and complete Freund's adjuvant sensitized Lewis rat antigen-induced arthritis model at 30 mg/kg, po bid for 7 days and measured 2 hrs post dose; type: ADME, organism-based; details: read-out: Drug uptake
Summary of the method: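 Lewis rat AIA model, 30 mg/kg po bid. Blood concentration was measured on day 7 at 2 h post dose. Values are the mean of n = 5.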

Row | Compound | clearance [1] | AUC/dose (Rattus norvegicus) | concentration at 2 h [2] | concentration at 16 h [3] | concentration at 2 h [4]
1 | CCc1nn2c(C)cc(C)nc2c1Cc1ccc(CCCN2CCN(C(C)C)CC2)cc1 | 29 mL/min/kg | 1.1 µmol·h/L | – | – | –
2 | CCc1nn2c(C)cc(C)nc2c1Cc1ccc(CCC(=O)N2CCNCC2)cc1 | 28 mL/min/kg | 1.2 µmol·h/L | – | – | –
3 | CCc1nn2c(C)cc(C)nc2c1Cc1ccc(CCC(O)C2CCNCC2)cc1 (centres undefined) | 31 mL/min/kg | 0.49 µmol·h/L | – | – | –
4 | CCc1nn2c(C)cc(C)nc2c1Cc1ccc(CCCC2(O)CCNCC2)cc1 | 49 mL/min/kg | 0.53 µmol·h/L | – | – | –
5 | CCc1nn2c(C)cc(C)nc2c1Cc1ccc(-c2nnc(C3CCNCC3)o2)cc1 | 6 mL/min/kg | 6.7 µmol·h/L | 9.03 µM | 0.09 µM | –

Continued, in another order:

Row | clearance [1] | AUC/dose (Rattus norvegicus) | concentration at 2 h [2] | concentration at 16 h [3] | Compound | concentration at 2 h [4]
6 | 12 mL/min/kg | 3.2 µmol·h/L | – | – | CCc1nn2c(C)cc(C)nc2c1Cc1ccc(/C=C/CN2CCN(C(C)C)CC2)cc1 | –
7 | 11 mL/min/kg | 5.1 µmol·h/L | – | – | CCc1nn2c(C)cc(C)nc2c1Cc1ccc(/C=C/CN2CCN(C[C@@H](O)CO)CC2)cc1 | –
8 | 4 mL/min/kg | 13.6 µmol·h/L | – | – | CCc1nn2c(C)cc(C)nc2c1Cc1ccc(/C=C/CN2CCNC(=O)C2)cc1 | 23 µM
